Reference: ChEMBL document CHEMBL1140132, “Virtual screening, identification, and biochemical characterization of novel inhibitors of the reverse transcriptase of human immunodeficiency virus type-1” (J Med Chem, 2008)
Calls of active or inactive are those of the source. No cut-off for these calls is given here.

Tests used:
[1] = test system: Human immunodeficiency virus 1; assay: Antiviral activity against HIV1 infected in human 721.221 B lymphocytes assessed as inhibition of pseudovirus infection; settings: Human immunodeficiency virus 1, 721.221
[2] = Selectivity index, ratio of inhibition of DNA dependent DNA polymerase activity of Escherichia coli DNA polymerase 1 Klenow fragment to inhibition of DNA dependent DNA polymerase activity of HIV1 BH10 recombinant reverse transcriptase p66/p51
How it was run: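 Ratio of residual Klenow fragment DNA-dependent DNA polymerase activity to residual HIV-1 RT activity. Both enzymes were assayed side by side under identical conditions: activated herring sperm DNA at 20 µg/mL, all four dNTPs, 37 °C, 1% DMSO, compound at 50 µg/mL.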

Escherichia coli = assay: Inhibition of DNA dependent DNA polymerase activity of Escherichia coli DNA polymerase 1 Klenow fragment assessed as residual enzyme activity at 50 ug/ml relative to control
[3] = test system: Human immunodeficiency virus 1; assay: Antiviral activity against HIV1 infected in human CEM cells; format: functional, organism-based; settings: Human immunodeficiency virus 1, CCRF-CEM
[4] = test system: Human immunodeficiency virus 2; assay: Inhibition of DNA dependent DNA polymerase activity of HIV2 recombinant reverse transcriptase at 140 uM
[5] = test system: Human immunodeficiency virus 1; assay: Antiviral activity against HIV1 infected in human 293T cells assessed as inhibition of pseudovirus infection; format: functional, organism-based; settings: Human immunodeficiency virus 1, HEK-293T
[6] = test system: Human immunodeficiency virus 1; assay: Antiviral activity against HIV1 infected in 8186 T cells; format: functional, organism-based; settings: Human immunodeficiency virus 1, T-cell
[7] = test system: Human immunodeficiency virus type 1 reverse transcriptase (Human immunodeficiency virus 1), Q72547 [L100I,K103N]; assay: Inhibition of DNA dependent DNA polymerase activity of HIV1 reverse transcriptase L100I/K103N mutant expressed in Escherichia coli DH5alpha
How it was run: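 DDDP assay on activated herring sperm DNA (20 µg/mL final) with all four dNTPs, at 37 °C with 1% DMSO. Inhibitor in DMSO is premixed into the buffer before RT is added. Read-out is dNTP incorporation. Dose-response is fitted to a four-parameter logistic for IC50. Values are means of three independent experiments.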

[8] = target: Human immunodeficiency virus type 1 reverse transcriptase (Human immunodeficiency virus 1) (UniProt Q72547); assay: Inhibition of HIV1 BH10 recombinant reverse transcriptase p66/p51 RNase H activity assessed as residual enzyme activity
How it was run: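 FRET RNase H assay: RT at 6 nM with 1 mM DTT, incubated with a fluorescein-RNA/DNA-dabcyl hybrid substrate ± inhibitor for 30 min at 37 °C. Hydrolysis is read as emitted fluorescence, in triplicate. Residual activity is relative to the inhibitor-free control.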

[9] = test system: Human immunodeficiency virus 1; assay: Antiviral activity against HIV1 infected in human 293T cells; format: functional, organism-based; settings: Human immunodeficiency virus 1, HEK-293T
[10] = test system: Human immunodeficiency virus 2; assay: Inhibition of RNA dependent DNA polymerase activity of HIV2 recombinant reverse transcriptase at 140 uM
[11] = target: T1, Human immunodeficiency virus type 1 reverse transcriptase (Human immunodeficiency virus 1, UniProt Q72547); assay: Inhibition of RNA dependent DNA polymerase activity of HIV1 BH10 recombinant reverse transcriptase p66/p51 assessed as residual enzyme activity
How it was run: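 Recombinant RT RNA-dependent DNA polymerase activity measured as [3H]dTTP incorporation into poly(rA)n·oligo(dT)12-18 at 37 °C in 1% DMSO. Inhibitor was mixed into buffer before RT was added. Compound present at 50 µg/mL final.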

[12] = target: T1, Human immunodeficiency virus type 1 reverse transcriptase; assay: Inhibition of DNA dependent DNA polymerase activity of HIV1 BH10 recombinant reverse transcriptase p66/p51 assessed as residual enzyme activity
How it was run: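 Recombinant RT DNA-dependent DNA polymerase assay at 37 °C in 1% DMSO, with the inhibitor premixed into buffer before RT was added. Template was activated herring sperm DNA, 20 µg/mL final, with all four dNTPs. Compound present at 50 µg/mL final.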

[13] = Selectivity index, ratio of CC50 for human 721.221 cells to IC50 for HIV1 pseudovirus infection; format: functional
How it was run: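 CC50 in 721.221 cells from a 72 h XTT viability assay, divided by IC50 against infection by VSV-G-pseudotyped HIV-1 GFP reporter virus. For the infection assay, cells were infected with 5.6 µg/mL Polybrene and 1% DMSO in RPMI, then fixed at 48–72 h and analysed by flow cytometry. IC50 came from a four-parameter logistic fit.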

[14] = target: Human immunodeficiency virus type 1 reverse transcriptase (Human immunodeficiency virus 1, UniProt Q72547, Y181C); assay: Inhibition of RNA dependent DNA polymerase activity of HIV1 reverse transcriptase Y181C mutant expressed in Escherichia coli BL21
[15] = Cytotoxicity against human 721.221 cells after 72 hrs by XTT assay; format: cell-based
How it was run: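 721.221 B lymphocytes incubated 72 h at 37 °C with a range of inhibitor concentrations, each concentration in triplicate. Viability read by XTT absorbance at 450 nm, with 620 nm reference. CC50 is the concentration reducing viability by 50% versus the inhibitor-free control.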

[16] = target: T1, Human immunodeficiency virus type 1 reverse transcriptase; assay: Inhibition of RNA dependent DNA polymerase activity of HIV1 BH10 recombinant reverse transcriptase p66/p51 assessed as residual enzyme activity at 616 nM using rA.dT substrate by steady state kinetic assay
[17] = target: Human immunodeficiency virus type 1 reverse transcriptase (Human immunodeficiency virus 1) (UniProt Q72547); assay: Inhibition of RNA dependent DNA polymerase activity of HIV1 BH10 recombinant reverse transcriptase p66/p51 assessed as residual enzyme activity at 616 nM using variable enzyme levels by steady state kinetic assay relative to control
[18] = target: T1, Human immunodeficiency virus type 1 reverse transcriptase; assay: Inhibition of RNA dependent DNA polymerase activity of HIV1 BH10 recombinant reverse transcriptase p66/p51 assessed as residual enzyme activity at 616 nM using dTTP substrate by steady state kinetic assay

| SMILES | IC50 [1] [µM] | Ratio [2] | Activity (Escherichia coli) [%] | also measured |
| --- | --- | --- | --- | --- |
| S=C(NCc1ccco1)NC1CCCCC1 | > 20 | – | – | – |
| CCCOCCCNC(=S)Nc1ccc(C(=O)OC)cc1 | – | 0.2 | 2.6 | – |
| CCOC(=O)CCN(Cc1ccco1)C(=S)Nc1cccc(OC)c1 | > 20 | – | – | – |
| CCCOCCCNC(=S)Nc1ccc(C(C)(C)C)cc1 | – | 0.4 | 13.8 | – |
| Cc1ccnc2c1NC(=O)c1cccnc1N2C1CC1 [NEVIRAPINE] | – | – | 47.5 | IC50 [3]: 0.024 µM; Activity [4]: inactive; IC50 [5]: 0.014 µM; IC50 [6]: 0.04 µM; Activity [7]: Active; Activity [8]: inactive; IC50 [9]: 0.05 µM |
| CCCOCCCNC(=S)Nc1ccc(N(C)C)cc1 | – | 0.2 | 11.1 | – |
| Cc1ccc(CCN2C(=O)CS[C@@H]2c2ccc(C)o2)cc1 | > 20 | – | – | – |
| CCCOCCCNC(=S)Nc1cc(C)ccc1OC | 0.89 | 4.3 | 71.7 | – |
| CCCOCCCNC(=S)Nc1cc(F)ccc1F | – | 0.6 | 47.5 | – |
| CCCOCCCNC(=S)Nc1ccccc1Cl | – | 1.2 | 59.3 | – |
| CCCOCCCNC(=S)Nc1cccc(C#N)c1 | – | 1.1 | 75.2 | – |
| COc1cccc(CCNC(=S)Nc2ccc(Br)c(C)c2)c1OC | 7.7 | – | – | – |
| CCCOCCCNC(=S)Nc1cccc(C(=O)OCC)c1 | – | 1.2 | 56.6 | – |
| CCCOCCCNC(=S)Nc1cccc(OC)c1 | – | 3.2 | 98.7 | – |
| CCCOCCCNC(=S)Nc1ccc(Br)cc1 | – | 1.7 | 48.4 | – |
| O=S(=O)(Nc1n[nH]cc1Br)c1cccc2nsnc12 | 0.37 | – | – | inhibition [10]: 50%; IC50 [11]: 2.8 µM; IC50 [12]: 3.3 µM; Activity [7]: Active; Activity [8]: inactive; Ratio CC50/IC50 [13]: >446; IC50 [14]: 20 µM |
| COc1ccccc1NC(=S)NCc1ccco1 | > 20 | – | – | – |
| Cc1ccc(NC(=S)N2CCc3c([nH]c4ccccc34)C2)c(Cl)c1 | > 20 | – | – | – |
| CCCOCCCNC(=S)Nc1ccc(Br)c(C)c1 | – | 0.6 | 14.4 | – |
| CCCOCCCNC(=S)Nc1cc(C)ccc1Cl | 0.67 | 4.4 | 76.5 | – |
| CCCOCCCNC(=S)Nc1ccc(Cl)c(C(F)(F)F)c1 | – | 0.5 | 2.2 | – |

| SMILES | IC50 [1] [µM] | Ratio [2] | Activity (Escherichia coli) [%] | also measured |
| --- | --- | --- | --- | --- |
| CCCOCCCNC(=S)Nc1ccc(F)cc1Br | – | 1.2 | 47.6 | – |
| CCCOCCCNC(=S)Nc1ccc(Cl)cc1C | 2.6 | – | 47.5 | – |
| S=C(NCc1ccco1)Nc1ccc(Cl)cc1 | > 20 | – | – | – |
| CCCOCCCNC(=S)Nc1ccccc1OCC | 0.43 | 5.4 | 87.1 | – |
| CCCOCCCNC(=S)Nc1cc(OC)c(Cl)cc1OC | 0.17 | 7.4 | 62.2 | inhibition [10]: 50%; IC50 [11]: 0.51 µM; CC50 at 72 h [15]: 58 µM; IC50 [12]: 0.94 µM; Activity [7]: Active; Ki [16]: 1.8 µM; Activity [17]: 59%; Activity [8]: inactive; Ratio CC50/IC50 [13]: 345; Ki [18]: 1.1 µM; IC50 [14]: 70 µM |
| Cc1cc(NC(=S)NCCC2=CCCCC2)ccc1Br | 0.23 | – | – | – |
| CCOC(=O)CCCNC(=S)Nc1ccc(Cl)c(C(F)(F)F)c1 | 1.6 | – | – | – |
| CC(C)(C)CNC(=O)Nc1cc(C(F)(F)F)cc(C(F)(F)F)c1 | > 20 | – | – | – |
| CCCOCCCNC(=S)Nc1ccc(Br)c(Cl)c1 | – | 0.2 | 1 | – |
| S=C(NCc1ccco1)N1CCO[C@H](COc2cncc(Cl)c2)C1 | > 20 | – | – | – |
| CCCOCCCNC(=S)Nc1cc(Cl)ccc1OC | 0.32 | 3.2 | 50.8 | – |
| CCCOCCCNC(=S)Nc1cc(OC)ccc1OC | 3 | – | – | – |
| CCCCc1ccc(NC(=S)NCCCOCCC)cc1 | – | 2.4 | 74.2 | – |
| C=CCOc1nc(OCC=C)nc(OC[C@@H]2CN(C(=S)NCc3ccco3)CCO2)n1 | > 20 | – | – | – |
| CCCOCCCNC(=S)Nc1cccc(Cl)c1C | – | 0.4 | 10.8 | – |
| C[C@H](NC(=S)Nc1ccc(Cl)cc1)c1ccccc1 | 4 | – | – | – |
| COc1ccc(CCn2cc(NC(=O)CCc3ccoc3)cn2)cc1OC | > 20 | – | – | – |
| CCCOCCCNC(=S)Nc1cc(C)c(C)cc1C | – | 2.9 | 64.4 | – |
| CCCCc1ccc(NC(=S)NCCCOCCC)c(C)c1 | – | 0.2 | 4.5 | – |
| CCCOCCCNC(=S)Nc1ccc(Cl)cc1Cl | – | 0.2 | 13.2 | – |
